The results in this text go back to article PMC9847367 (European Journal of Medicinal Chemistry, 2023).

By IC50 is commonly meant the concentration that gives 50% inhibition. Low values mean higher potency, high ones lower potency.

Where a name gives a salt, the structure may show the parent alone.

The target in assay [1] is chymotrypsin (Bos taurus, UniProt P00766). Description: Enzymatic selectivity assay against chymotrypsin. The class given is biochemical. Put shortly: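 Bovine chymotrypsin (5 nM final) was preincubated for 10 min with serial dilutions of test compound in phosphate-buffered saline, pH 7.4. The reaction was started with N-succinyl-AAPF-AMC (10 μM final). Fluorescence (ex 380 nm/em 460 nm) was read every 1 min for 10 min. Reaction rates relative to DMSO controls gave the inhibition profiles.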

Assay [2] addresses SARS-CoV-2 3CL^pro (Severe acute respiratory syndrome coronavirus 2, UniProt P0DTD1). It counts as biochemical.

`C/N=c1\nc(-c2ccccc2)n(-c2ccccc2)s1` [6a, N-methyl-2,3-diphenyl-1,2,4-thiadiazol-5(2H)-imine hydrobromide salt] returned an IC50 in assay [1] of more than 100 µM. Moreover, in assay [2], the “inhibitory activity with the addition of 4 mM DTT” value was “lost their inhibitory activity”.
For `C/N=c1\nc(-c2ccc(F)cc2)n(-c2ccccc2)s1` [6g, 3-(4-fluorophenyl)-N-methyl-2-phenyl-1,2,4-thiadiazol-5(2H)-imine hydrobromide salt] the same measures were more than 100 µM and “lost their inhibitory activity”.
